# Assay outcomes from PubChem.
# In the library only some 2% were active in any assay of this set; here they are far more common.
# Tb hexokinase – Trypanosoma brucei hexokinase 1 inhibitors, primary screen, biochemical, G6PDH-coupled NADH absorbance, MLSCN library; hexokinase 1 [Trypanosoma brucei]; recombinant TbHK1, G6PDH-coupled NADH A340; inhibition, % at 10 µM; actives 0.11% (n = 220,000);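 active = inhibition of 50% or more in the single-dose primary screen; inactive = inhibition below 50%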
# TNF necrop inh – inhibitors of TNF-alpha triggered necroptosis, primary screen, cell-based, Jurkat FADD-/-, single concentration; Jurkat FADD-/- TNF necroptosis rescue, ATP luminescence, 24 h; 0 = TNF only, 100 = no-TNF cells; activation (protection from cell death), % at 10 µM; actives 0.068% (n = 220,000);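 active = activation, meaning protection from cell death, of at least 50% relative to plate controls; inactive = activation below 50%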;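 also: necroptosis triggered by 40 ng/mL TNF-alpha added together with compound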
# Lipid droplet – inhibitors of hepatocyte lipid droplet formation, primary screen, imaging, high-throughput imaging, BODIPY stain. AML12 mouse hepatocytes, oleate lipid droplets. inhibition, % at 6.5 µM. actives 0.4% (n = 240,000);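 active = lipid droplet intensity inhibited by at least 50%, with more than 500 cells counted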
#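 material = mouse AML12 hepatocyte cell line, fixed after treatment | also added = 100 µM oleic acid challenge | doses = compound at 6.5 µM only | schedule = overnight exposure | technique = Image-based BODIPY and DAPI two-channel analysis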
# PfM18AAP inh – PfM18AAP inhibitors, malaria aminopeptidase, primary screen, biochemical, QFRET, recombinant enzyme. M18 aspartyl aminopeptidase (Plasmodium falciparum 3D7). H-Glu-NHMec fluorogenic cleavage. inhibition, % at 7.35 µM. actives 1.2% (n = 290,000);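 active = inhibition above the campaign mean inhibition over all tested compounds plus 3 SD, cut at about 28% in these data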;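 also: 0% = plate median of test compound wells and 100% = 2 mM ZnCl2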
# zVAD death inh – inhibitors of zVAD-triggered necroptosis, primary screen, L929 cells. L929 zVAD necroptosis rescue, ATP luminescence, 24 h; with zVAD 60 µM. viability rescue, % at 10 µM. actives 0.38% (n = 220,000). AID 1377, 2008;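 active = activation, scaled between plate controls, above about 75%, limit read from the data; inactive = activation under that limit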;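 also: 0% = zVAD with DMSO and 100% = DMSO alone without zVAD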
# RBBP9 inh – human RBBP9 inhibitors, primary screen, biochemical, fluorescence polarization, FP-Rh probe, HTS. Serine hydrolase RBBP9 (Homo sapiens), O75884. recombinant RBBP9. inhibition, % at 7.94 µM. actives 0.2% (n = 220,000). AID 1515, 2009;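 active = inhibition above the campaign mean of all tested compounds plus 3 SD, cut at about 14% in these data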;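 also: plate controls were DMSO wells with RBBP9 for no effect and wells lacking RBBP9 protein for full effect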
# Target sequence (O75884 whole entry, looked up): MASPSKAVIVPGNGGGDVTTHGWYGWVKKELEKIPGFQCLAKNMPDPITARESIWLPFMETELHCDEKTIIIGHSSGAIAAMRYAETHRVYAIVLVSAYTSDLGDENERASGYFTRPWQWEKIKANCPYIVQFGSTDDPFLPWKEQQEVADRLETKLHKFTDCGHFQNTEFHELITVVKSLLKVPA
#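 Measured by: FP readout at 525/598 nm; material: recombinant human RBBP9; also added: Serine-hydrolase probe FP-Rh, 375 nM pre-mixing; medium: Tris buffer pH 8.0, NaCl, Pluronic; replication: one well per compound; doses: one concentration, 7.94 µM nominal, 0.794% DMSO; timing: preincubation 30 min plus labeling 45 min at 25 °C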
# Active calls of the source: *; . = no result given.
SMILES,Tb hexokinase,TNF necrop inh,Lipid droplet,PfM18AAP inh,zVAD death inh,RBBP9 inh
COc1ccccc1C1(O)CCN(CC(=O)Nc2nc(-c3ccccc3)cs2)CC1,-4,2,89*,-2,20,2
CCN(CC)c1ccc(C=Nc2cccnc2Cl)c(O)c1,.,.,2,31*,.,.
Cc1c(C(=O)C(=O)NCCCn2ccnc2)c2ccccc2n1C,-20,1,-8,3,0,-7
O=C(Cn1cnc2ccccc2c1=O)Nc1ccc(N2CCOCC2)cc1,-1,2,-8,4,2,-3
CN1CCc2cccc3c2[C@H]1Cc1ccc(O)c(O)c1-3,16,-19,8,35*,3,28*
C/C(=N\NC(=O)c1c(C)nc2ccccn12)c1ccc(O)cc1O,.,.,-6,29*,.,.
Cc1cc(C)nc(SCC(=O)N/N=C/c2cc(C)n(-c3ccccc3C)c2C)n1,-14,-2,-14,8,0,5
CCCCNC(=O)Oc1c(Br)cc2sc(=O)oc2c1Br,16,0,5,30*,1,21*
O=C(NC1CC1)C1=C[C@H](c2ccc(C(F)(F)F)cc2)C[C@H](OCc2ccc(CO)cc2)O1,-8,3,-30,-3,1,10
CCN(CC)S(=O)(=O)c1ccc(N/N=C/c2ccc(O)cc2O)nc1,-25,-19,5,37*,7,0
Cc1cc(C)cc(NC(=O)Cc2ccc(-n3cccc3)cc2)c1,-2,2,-3,-2,19,-12
NNc1nc(-c2ccccc2)c2cc(Cl)ccc2n1,1,0,1,19,1,-5
O=C(O)c1cccc(S(=O)(=O)N(Cc2ccccc2)c2ccc(Cl)cc2)c1,.,.,-7,-13,.,.
COC(=O)N/N=C/c1ccccc1OCCOc1ccc(OC)cc1,-9,2,-2,-2,0,1
CCc1nnc(NS(=O)(=O)c2ccc(NCc3cc(Br)ccc3O)cc2)s1,.,.,-5,1,.,.
N#CC1=C(SCC(=O)Nc2nccs2)NC(=O)CC1c1ccccc1 (stereo unspecified),-18,75*,20,9,82*,2
CC(C)C1Nc2ccc(C(=O)NCc3ccco3)cc2NC1=O (stereo unspecified),.,.,16,30*,.,.
COc1cccc(NC(=S)Nc2ccc(O)cc2)c1,-2,-1,8,35*,0,1
CCN(CC)CCN(Cc1cc2cc3c(cc2[nH]c1=O)OCO3)C(=S)NCC1CCCO1 (stereo unspecified),-17,1,-8,28*,-3,0
CCN(C(=O)CCc1nnc2ccc(NCc3ccco3)nn12)c1ccccc1,.,.,-9,29*,.,.
CC(C)(C)c1nnc(N/N=C/c2ccccc2O)n(N)c1=O,-24,-9,4,52*,49,5
CCOc1cc(C2CC(=O)N3CN(C4CCCCC4)CSC3=C2C#N)ccc1O (stereo unspecified),-15,0,-1,31*,0,9
Cc1ccc(Nc2nc(N/N=C/c3c[nH]c4ccccc34)nc(N3CCOCC3)n2)cc1,-24,1,126*,6,-2,-5
COC(=O)c1cccc(/C=N/NC(N)=S)c1O,-19,-13,-34,31*,2,-4
COc1ccc(C2CC(=O)N3CN(Cc4ccco4)CSC3=C2C#N)cc1 (stereo unspecified),-2,-1,.,30*,0,-3
SMILES,Tb hexokinase,TNF necrop inh,Lipid droplet,PfM18AAP inh,zVAD death inh,RBBP9 inh
CCOc1ccccc1NC(=O)NCCCCc1ccccc1,.,.,-1,-16,.,.
Cc1nc2ccccc2n1CCC(=O)Nc1cccc(F)c1,3,3,22,1,1,0
O=C(NC(=S)NNS(=O)(=O)c1ccccc1)c1cccnc1,5,0,-12,31*,2,-2
CCn1c2ccccc2c2nnc(NN)nc21,-14,1,-2,31*,3,-8
O=C(CSc1nnc(-c2cccc(F)c2)o1)N1CCCC1,.,.,2,-1,.,.
Cc1sc(NC(=O)c2cccs2)c(C(N)=O)c1C,-15,0,.,-17,75*,2
CCc1ccc(N=C2NC(=O)/C(=C/c3cc(OC)c(O)c(OC)c3)S2)cc1,.,.,-9,28*,.,.
Cn1c2ccccc2c2nnc(NN)nc21,-31,3,-6,30*,1,6
COc1cc(/C=N/n2c(COc3ccccc3)n[nH]c2=S)cc(Br)c1O,.,.,11,31*,.,.
CC1CCN(C2=C(NS(=O)(=O)c3ccc(Cl)cc3)C(=O)c3ccccc3C2=O)CC1,-5,-2,70*,-2,0,4
CCc1ccc[n+](-c2[nH]c(=O)sc2/C=N/N=C(\[O-])c2ccncc2)c1,.,.,6,10,.,.
O=c1c2cn[nH]c2[nH]c(=S)n1-c1ccccc1,0,0,8,27,-1,-6
Cc1sc2ccccc2[n+]1CC(=O)O,-1,0,-46,13,0,-5
Cc1cc(/C=N/NC(=O)c2cccc([N+](=O)[O-])c2)c(C)n1-c1ccccc1,2,-2,22,7,.,-9
Cn1c(=O)c2[nH]c(N3CCCCC3)nc2n(C)c1=O,-2,2,25,5,1,2
FC(F)(F)c1ccccc1/C=N/Nc1ccccn1,-24,6,-15,4,14,-1
CCn1c(C)nc2cc(C(=O)NNC(=S)NC(=O)c3ccc(OC)cc3)ccc21,-10,1,-2,-4,4,5
O=C(O)c1cccc(-n2c(O)c(C=C3N=c4ccccc4=N3)sc2=S)c1,-26,-3,.,31*,0,-7
Fc1ccccc1CNc1ccc(Cl)cc1,0,81*,.,2,97*,-5
CC(=O)Oc1c(I)cc(I)cc1C(=O)Nc1ccc(Cl)cc1,.,.,17,11,.,.
COc1ccc(CNC(=O)c2nn(-c3ccccc3)cc2OC)cc1,.,.,2,4,.,.
CCOC(=O)NC(N(O)c1cccc(Cl)c1)C(Cl)(Cl)Cl (stereo unspecified),-8,-5,-14,31*,1,5
Cc1ccc(NC(=S)NNC(=O)Nc2ccccc2)cc1,1,-1,4,42*,1,-6
O=C(Nn1cnnc1)c1cc2c(s1)CCCC2,-1,-3,9,32*,-1,-3
COc1ccc(C)cc1S(=O)(=O)N1CCC(C(=O)NCCc2ccccc2)CC1,-3,2,-33,1,0,-2
